The list is not random: actives were taken first. Their share in the collection is about 5.8%.
IDH1 R132H inh – IDH1 R132H (human) inhibition; O75874; IDH1 R132H reductase, diaphorase/resazurin fluorescence, 60 min; inhibition, % at 10 µM; 0.18% of 70,000 active; in the data active = inhibition above about 34%; inconclusive = no clear call, values can overlap the other calls; inactive = below about 11%;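 also: 0% = DMSO and 100% = no enzyme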
Target sequence (O75874 whole entry R132H): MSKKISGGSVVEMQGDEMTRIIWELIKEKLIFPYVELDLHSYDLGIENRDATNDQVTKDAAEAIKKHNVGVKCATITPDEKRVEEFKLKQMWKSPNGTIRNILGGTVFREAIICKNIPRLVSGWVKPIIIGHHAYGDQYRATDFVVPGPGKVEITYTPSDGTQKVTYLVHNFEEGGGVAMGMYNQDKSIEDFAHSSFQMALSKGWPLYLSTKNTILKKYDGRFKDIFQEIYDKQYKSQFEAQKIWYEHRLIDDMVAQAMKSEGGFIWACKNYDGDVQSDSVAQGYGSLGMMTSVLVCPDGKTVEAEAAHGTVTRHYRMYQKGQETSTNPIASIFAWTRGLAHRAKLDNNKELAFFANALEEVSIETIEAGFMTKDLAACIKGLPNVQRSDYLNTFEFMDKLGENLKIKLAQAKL
KDM4C inh – KDM4C (human) demethylase inhibition | Q9H3R0 | GST-KDM4C 2-372, H3K9me3 peptide, LANCE TR-FRET | inhibition, % at 12.5 µM | 0.15% of 96,000 active;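 active = mean replicate inhibition above about 25%, with at least 55% of replicates also reaching it, limit read from the data, passing the limit was not always enough; inconclusive = only one of those two conditions met; inactive = neither condition met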
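Material: N-terminal GST-fused human GASC-1 (KDM4C) fragment, residues 2-372. Input: 10 nM enzyme. Incubation: enzyme reaction 30 min, then detection 60 min, both room temperature. Doses: one test concentration per compound. Read-out basis: inhibition from TR-FRET ratio decrease. Detection: LANCE TR-FRET, excitation 340 nm, emissions 618 and 671 nm.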
T cruzi growth-1 – blocks T. cruzi growth in NIH3T3 culture. T. cruzi beta-gal in NIH3T3, GalScreen luminescence, 90 h. inhibition, % at 8.34 µM. 5.9% of 77,000 active;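 active = mean inhibition above about 93%, with at least 55% of replicates each passing it, limit read from the data, passing the limit was not always enough; inconclusive = only one of those two conditions holds; inactive = neither condition holds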
Pf Dd2 inh – P. falciparum Dd2 growth inhibition. activity change, % at 10 µM. AID 1159554. SYBR Green, 72 h; active compounds read low. 2.3% of 94,000 active; in the data active = activity change below about -80%; inconclusive = no clear call, values can overlap the other calls
T cruzi growth-2 – inhibitors of T. cruzi proliferation. shares compounds with T cruzi growth-1. T. cruzi beta-gal in NIH3T3, GalScreen luminescence, 90 h. inhibition, % at 8.35 µM. 72% of 5,600 active;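 active = mean replicate inhibition above about 95% and at least 55% of replicates individually reaching it, limit read from the data; inconclusive = only one of the two criteria is met; inactive = neither criterion is met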
T cruzi growth-3 – Trypanosoma cruzi proliferation inhibition. shares compounds with T cruzi growth-1. T. cruzi beta-gal in NIH3T3, GalScreen luminescence, 90 h. inhibition, % at 2.09 µM. 21% of 5,600 active. AID 651740;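 active = mean inhibition above about 95%, with at least 55% of replicates also reaching it, limit read from the data; inconclusive = meets just one of the two conditions; inactive = meets neither condition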;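 also: plate controls were neutral control median for no effect and positive control median for full effect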
3T3 cytotox – cytotoxicity in mouse NIH/3T3 fibroblasts | shares compounds with T cruzi growth-1 | AID 651742 | cytotoxicity (signal decrease), % at 8.35 µM | NIH/3T3 viability, CellTiter-Glo ATP luminescence, 90 h | 14% of 5,600 active;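 active = mean signal decrease across replicates above about 35% based on untreated-well scatter, with enough replicates individually passing, limit read from the data; inconclusive = no rule stated though some were filed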;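 also: 0% = median of neutral control wells and 100% = median of positive control wells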
3T3 cytotox 2 – cytotoxicity in mouse NIH/3T3 fibroblasts. NIH/3T3 viability, CellTiter-Glo ATP luminescence, 90 h. inhibition, % at 24.9 µM. shares compounds with T cruzi growth-1. AID 651744. 56% of 5,600 active;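 active = mean loss of cell viability signal at or above a set limit, and enough replicates individually reaching it; inconclusive = meets only the mean limit or only the replicate share; inactive = meets neither condition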;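 also: 0% = median of neutral control wells and 100% = median of positive control wells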
Starred values were filed as active, the others as inactive; ? = inconclusive; nt = no result given.

SMILES	IDH1 R132H inh	KDM4C inh	T cruzi growth-1	Pf Dd2 inh	T cruzi growth-2	T cruzi growth-3	3T3 cytotox	3T3 cytotox 2
COc1ccc(/C=N/NC(=O)c2ccccn2)cc1O	-1	nt	nt	nt	nt	nt	nt	nt
C[C@@H]1CCCCO[C@@H](CN(C)S(=O)(=O)c2ccc(F)cc2)[C@H](C)CN([C@H](C)CO)C(=O)c2cc(NS(=O)(=O)c3ccc(F)cc3)ccc2O1	-1	0	86	-48	nt	nt	nt	nt
Cc1ccccc1-c1ccc([C@H]2[C@H](CO)N3CCCCN(C(=O)CN4CCOCC4)C[C@@H]23)cc1	nt	-1	102*	-4	87	70	14	23
COc1ccccc1NC(=O)C(CCS(C)(=O)=O)N1C(=O)c2ccc(Br)cc2C1=O (stereo not given)	2	nt	nt	nt	nt	nt	nt	nt
COc1ccc(CN(C)C[C@@H]2OCCCC[C@H](C)Oc3ccc(NC(=O)Nc4cccc5ccccc45)cc3C(=O)N([C@@H](C)CO)C[C@@H]2C)cc1	-6	-1	?	?	103*	96*	25	103*
COc1ccc(S(=O)(=O)N(C)C[C@@H]2OCCCC[C@@H](C)Oc3ccc(NC(=O)Cc4ccccc4)cc3C(=O)N([C@@H](C)CO)C[C@H]2C)cc1	3	1	90	-61	nt	nt	nt	nt
N#C[C@@H]1[C@@H](c2ccc(-c3cccc(F)c3)cc2)[C@H](CO)N1C(=O)NC1CCCC1	nt	-1	97*	-62	105*	95	24	38*
O=C(Nc1cccc(F)c1)N[C@H]1CC[C@H](CCNS(=O)(=O)c2cccc(Cl)c2)O[C@@H]1CO	-1	0	152*	-32	63	15	-1	18
CCOc1cccc(/C=N/NC(=O)c2ccc(C(=O)NO)cc2)c1OCC	0	nt	nt	nt	nt	nt	nt	nt
C[C@H]1CCCCO[C@@H](CN(C)Cc2ccc(C(F)(F)F)cc2)[C@@H](C)CN([C@@H](C)CO)C(=O)c2cc(NC(=O)Nc3cccc4ccccc34)ccc2O1	nt	-1	?	-27	108*	108*	10	11
Cc1nc(SCC(N)=O)c2c(C)c(C)sc2n1	0	nt	nt	nt	nt	nt	nt	nt
CN1c2ccc(-c3ccc(C#N)cc3)cc2[C@@H]2[C@@H](CCN2C(=O)c2cccc(F)c2)[C@H]1CO	nt	1	?	25	110*	103*	25	82*
OCC1CCCN1CC1CC1 (stereo not given)	0	nt	nt	nt	nt	nt	nt	nt
C[C@H]1CN([C@@H](C)CO)C(=O)c2cccc(NC(=O)Nc3ccc(C(F)(F)F)cc3)c2O[C@@H]1CN(C)Cc1ccc(Cl)c(Cl)c1	4	-1	?	-25	98*	106*	45*	105*
CC(=O)/C=C/C1(O)C(C)CCC2C(C)(C)CCCC21C (stereo not given)	1	nt	nt	nt	nt	nt	nt	nt
C/C=C/c1ccc([C@H]2[C@@H](CNC(=O)CC3CC3)N(C(=O)CC)[C@H]2CO)cc1	nt	0	103*	1	52	12	6	12
COc1cccc(NC(=O)N2[C@H](CO)[C@H](c3ccccc3)[C@H]2CNC(C)C)c1	nt	2	61	-67	nt	nt	nt	nt
CC(C)CC#Cc1ccc([C@@H]2[C@@H](CO)N3CCCCN(C(=O)NC4CCCC4)C[C@@H]23)cc1	nt	-1	102*	-11	101*	64	20	107*
CNC[C@H]1Oc2cc(C#Cc3cccc(F)c3)ccc2S(=O)(=O)N([C@H](C)CO)C[C@@H]1C	1	-3	?	-78	104*	62	31	105*
O=C(COc1ccc(Cl)cc1CO)Nc1ccccc1F	3	nt	nt	nt	nt	nt	nt	nt
COc1cccc(-c2ccc3c(c2)[C@@H]2[C@@H](CCN2S(=O)(=O)c2ccccc2C)[C@H](CO)N3)c1	nt	1	28	-33	nt	nt	nt	nt
COc1ccc(CN(C)C[C@@H]2OCCCC[C@H](C)Oc3ccc(NS(=O)(=O)c4ccc(Cl)cc4)cc3C(=O)N([C@@H](C)CO)C[C@H]2C)cc1	nt	-1	?	-44	100*	76	21	104*
C[C@@H]1CN([C@@H](C)CO)C(=O)c2cc(/C=C/c3ccccc3)cnc2O[C@H]1CN(C)C(=O)Nc1ccccc1F	-2	-4	126*	-51	108*	105*	-3	17
C[C@@H]1CCCCO[C@@H](CN(C)Cc2ccc(Cl)c(Cl)c2)[C@@H](C)CN([C@@H](C)CO)C(=O)c2cc(NC(=O)Cc3ccccc3)ccc2O1	0	1	98*	-52	106*	76	-7	-14
COCC(=O)Nc1ccc2c(c1)[C@@H]1C[C@@H](CC(=O)NCc3ccc(-c4ccccc4)cc3)O[C@@H](CO)[C@@H]1O2	-1	2	?	-9	35	-43	37*	23
SMILES	IDH1 R132H inh	KDM4C inh	T cruzi growth-1	Pf Dd2 inh	T cruzi growth-2	T cruzi growth-3	3T3 cytotox	3T3 cytotox 2
C[C@@H]1CN([C@@H](C)CO)C(=O)CCCn2nncc2CO[C@@H]1CN(C)Cc1ccc(C(=O)O)cc1	nt	0	nt	14	nt	nt	nt	nt
COc1cccc(-c2ccc([C@H]3[C@@H](CO)N4CCCCN(Cc5cncnc5)C[C@H]34)cc2)c1	nt	2	99*	4	108*	65	27	45*
CN(C)CC(=O)N1CCCCN2[C@H](CO)[C@H](c3ccc(/C=C/c4ccccc4)cc3)[C@@H]2C1	nt	-1	101*	-2	112*	110*	89*	104*
CC(C(=O)O)N(c1ccc(Cl)cc1)S(C)(=O)=O (stereo not given)	0	nt	nt	nt	nt	nt	nt	nt
CC(=O)c1cccc(NC(=O)Nc2nn(Cc3c(F)cccc3Cl)cc2Br)c1	0	nt	nt	nt	nt	nt	nt	nt
COc1ccccc1-c1ccc2c(c1)O[C@@H](CN(C)S(=O)(=O)c1ccc(F)cc1)[C@H](C)CN([C@H](C)CO)S2(=O)=O	-1	-1	18	36	nt	nt	nt	nt
COc1cc(NC(=O)C(C)Oc2ccc(Cl)cc2Cl)c(OC)cc1Cl (stereo not given)	0	nt	nt	nt	nt	nt	nt	nt
C[C@H](CO)N1C[C@H](C)[C@H](CN(C)C(=O)c2cccc(F)c2)Oc2cc(C#CC3CCCC3)ccc2S1(=O)=O	nt	-1	123*	-65	103*	78	5	103*
C[C@H]1CN([C@@H](C)CO)C(=O)c2cccc(N(C)C)c2O[C@H]1CN(C)Cc1ccc(C(F)(F)F)cc1	-1	1	33	-12	nt	nt	nt	nt
